Results collected from several papers.
Lines come from different studies, so protocols differ.
Target: 5-hydroxytryptamine receptor 1A (HTR1A, Homo sapiens, UniProt P08908)
One construct used (P08908 1-422): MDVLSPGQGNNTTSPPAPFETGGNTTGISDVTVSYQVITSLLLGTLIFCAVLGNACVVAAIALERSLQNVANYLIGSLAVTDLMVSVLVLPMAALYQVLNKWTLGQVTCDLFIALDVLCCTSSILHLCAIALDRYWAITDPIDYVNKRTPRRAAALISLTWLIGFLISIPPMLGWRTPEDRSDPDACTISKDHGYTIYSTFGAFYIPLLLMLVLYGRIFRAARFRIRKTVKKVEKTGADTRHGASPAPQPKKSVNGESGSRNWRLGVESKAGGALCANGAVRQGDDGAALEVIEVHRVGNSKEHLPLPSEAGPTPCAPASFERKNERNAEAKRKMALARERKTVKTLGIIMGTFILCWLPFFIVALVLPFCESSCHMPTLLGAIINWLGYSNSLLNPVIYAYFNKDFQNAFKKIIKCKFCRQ

Compound | test | quantity | value
CN(CCCCNC(=O)c1cc2ccccc2[nH]1)[C@@H]1Cc2cccc3[nH]c(=O)n(c23)C1 | ligand displacement, radioligand | Ki | 0.127 µM
CCCC[C@H](NC(=O)[C@H](C)c1c(C)[nH]c2ccc(O)cc12)c1ncc(-c2cc3ccccc3nc2OC)[nH]1 | cell-free assay | Ki | 2.08 µM
CN1CCCCC1CCN1c2ccccc2Sc2ccc([S+](C)[O-])cc21 (stereo not drawn) | ligand displacement, radioligand | IC50 | 0.0331 µM
CCCCN1CCC(COC(=O)c2ccc(N)c(OCF)c2)CC1 | cell-free assay, radioligand | Ki | > 10 µM
C[C@@H]1Cc2ccccc2N1C(=O)NCCCCN(C)[C@@H]1Cc2cccc3[nH]c(=O)n(c23)C1 | ligand displacement, radioligand | Ki | 0.0332 µM
COc1ccccc1N1CCN(CCCCOc2ccc3c(c2)NC(=O)CC3)CC1 | ligand displacement, radioligand | Ki | 0.00028 µM
CCOc1c(O)cc(Br)c2c1CN1CCc3cc(OCC(F)F)c(O)cc3[C@@H]1C2 | cell-free assay, radioligand | Ki | 0.334 µM
CCNC(=O)c1cc2c(N3CCOC[C@@H]3C)ccnc2[nH]1 | cell-free assay, radioligand | Ki | > 10 µM
O=C1c2ccccc2CCN1CCCCN1CCN(c2cccc(Cl)c2Cl)CC1 | ligand displacement, radioligand | Ki | 0.0015 µM
